Measurements: ChEMBL document CHEMBL1124215, “Improved delivery through biological membranes. 26. Design, synthesis, and pharmacological activity of a novel chemical delivery system for beta-adrenergic blocking agents” (1988)
Calls of active or inactive are those of the source. No cut-off for these calls is given here.

Key:
Oryctolagus cuniculus [1] = assay: Effect on IOP of rabbits 0 min after administration (1%); type: functional
How it was run: (§1)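 IOP was read by pneumatonometer in unrestrained, unanesthetized rabbits after local propacaine drops. Drug was given as a 1% or 2.5% solution in pH 7.4 buffer or saline to both eyes, at least four rabbits per group; controls (at least three) received carrier only. Readings were taken at 30 and 60 min and at 2, 3, 4, 6 and 8 h. Values are mean ± SE; Student's t test.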

Oryctolagus cuniculus [2] = assay: Effect on IOP of rabbits 60 min after administration (1%); type: functional; how it was run: as §1
Oryctolagus cuniculus [3] = assay: Percentage change of IOP in rabbits after 4 hr administration (1%) of compound; type: functional
How it was run: (§2)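 Rabbits received 1% or 2.5% drug solution in pH 7.4 buffer or saline in both eyes, at least four per group. A control group of at least three rabbits received carrier only. IOP was read by pneumatonometer in unrestrained, unanesthetized animals after one drop of 0.5% propacaine diluted 1:2 with saline. Readings were taken at 30 and 60 min and at 2–8 h. Values are mean ± SE, with significance by Student's t test.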

Oryctolagus cuniculus [4] = assay: Effect on IOP of rabbits 6 hr min after administration (2.5%); type: functional; how it was run: as §1
Oryctolagus cuniculus [5] = assay: Percentage change of IOP in rabbits after 8 hr administration (1%) of compound; type: functional; how it was run: as §2
Oryctolagus cuniculus [6] = assay: Concentration of propranolone oxime in cornea of rabbit after 30 min administration of compound; N/A= no oxime can be present after administration of propranolone hydrochloride; type: functional, organism-based
How it was run: (§3)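 Adult male New Zealand albino rabbits (2.5–3.5 kg), at least four per time point. 100 µL of a 1% solution in saline was instilled topically into both eyes. Animals were killed at 30, 60 or 120 min. Cornea and iris-ciliary body were homogenized in methanol to 10% homogenates and deproteinized by centrifugation. Aqueous humor was analysed undiluted. HPLC was calibrated against spiked control-rabbit tissue. Values are mean ± SE, µg/g.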

Oryctolagus cuniculus [7] = assay: Percentage change of IOP in rabbits after 6 hr administration (1%) of compound; type: functional; how it was run: as §2
Oryctolagus cuniculus [8] = assay: Percentage change of IOP in rabbits after 0 min administration (2.5%) of compound; type: functional; how it was run: as §1
Oryctolagus cuniculus [9] = assay: Concentration in iris-ciliary body of rabbit after 30 min administration of compound; type: functional, organism-based; how it was run: as §3
Oryctolagus cuniculus [10] = assay: Percentage change of IOP in rabbits after 2 hr administration (2.5%) of compound; type: functional; how it was run: as §1
Oryctolagus cuniculus [11] = assay: Concentration of propranolone oxime in aqueous humor of rabbit after 60 min administration of compound; N/A= no oxime can be present after administration of propranolone hydrochloride; type: functional, organism-based; details: Aqueous humor of eyeball; how it was run: as §3
Oryctolagus cuniculus [12] = assay: Effect on IOP of rabbits 8 hr min after administration (2.5%); type: functional; how it was run: as §1
Oryctolagus cuniculus [13] = assay: Concentration in aqueous humor of rabbit after 30 min administration of compound; type: functional, organism-based; details: Aqueous humor of eyeball; how it was run: as §3
Oryctolagus cuniculus [14] = assay: Effect on IOP of rabbits 30 mins after administration (2.5%); type: functional; how it was run: as §1
Oryctolagus cuniculus [15] = assay: Percentage change of IOP in rabbits after 30 min administration (1%) of compound; type: functional; how it was run: as §2
Oryctolagus cuniculus [16] = assay: Effect on IOP of rabbits 30 mins after administration (1%); type: functional; how it was run: as §1
Oryctolagus cuniculus [17] = assay: Effect on IOP of rabbits 60 mins after administration (2.5%); type: functional; how it was run: as §1
Oryctolagus cuniculus [18] = assay: Concentration of propranolone oxime in iris-ciliary body of rabbit after 60 min administration of compound; N/A= no oxime can be present after administration of propranolone hydrochloride; type: functional, organism-based; how it was run: as §3
Oryctolagus cuniculus [19] = assay: Effect on IOP of rabbits 4 hr after administration (2.5%); type: functional; how it was run: as §1
Oryctolagus cuniculus [20] = assay: Concentration in cornea of rabbit after 60 min administration of compound; type: functional, organism-based; how it was run: as §3
Oryctolagus cuniculus [21] = assay: Concentration of propranolone oxime in aqueous humor of rabbit after 120 min administration of compound; N/A= no oxime can be present after administration of propranolone hydrochloride; type: functional, organism-based; details: Aqueous humor of eyeball; how it was run: as §3
Oryctolagus cuniculus [22] = assay: Effect on IOP of rabbits 0 min after administration (2.5%); type: functional; how it was run: as §1
Oryctolagus cuniculus [23] = assay: Percentage change of IOP in rabbits after 6 hr administration (2.5%) of compound; type: functional; how it was run: as §2
Oryctolagus cuniculus [24] = assay: Effect on IOP of rabbits 6 hr min after administration (1%); type: functional; how it was run: as §1
Oryctolagus cuniculus [25] = assay: Effect on IOP of rabbits 8 hr min after administration (1%); type: functional; how it was run: as §1
Oryctolagus cuniculus [26] = assay: Effect on IOP of rabbits 2 hr after administration (1%); type: functional; how it was run: as §1
Oryctolagus cuniculus [27] = assay: Concentration of propranolone oxime in aqueous humor of rabbit after 30 min administration of compound; N/A= no oxime can be present after administration of propranolone hydrochloride; type: functional, organism-based; details: Aqueous humor of eyeball; how it was run: as §3
Oryctolagus cuniculus [28] = assay: Concentration in cornea of rabbit after 30 min administration of compound; type: functional, organism-based; how it was run: as §3
Oryctolagus cuniculus [29] = assay: Percentage change of IOP in rabbits after 0 min administration (1%) of compound; type: functional; how it was run: as §1
Oryctolagus cuniculus [30] = assay: Effect on IOP of rabbits 3h after administration (1%); type: functional; how it was run: as §1
Oryctolagus cuniculus [31] = assay: Effect on IOP of rabbits 2 hr after administration (2.5%); type: functional; how it was run: as §1
Oryctolagus cuniculus [32] = assay: Concentration in aqueous humor of rabbit after 60 min administration of compound; type: functional, organism-based; details: Aqueous humor of eyeball; how it was run: as §3
Oryctolagus cuniculus [33] = assay: Effect on IOP of rabbits 3h after administration (2.5%); type: functional; how it was run: as §1
Oryctolagus cuniculus [34] = assay: Percentage change of IOP in rabbits after 3h administration (2.5%) of compound; type: functional; how it was run: as §2
Oryctolagus cuniculus [35] = assay: Percentage change of IOP in rabbits after 2 hr administration (1%) of compound; type: functional; how it was run: as §1
Oryctolagus cuniculus [36] = assay: Percentage change of IOP in rabbits after 3h administration (1%) of compound; type: functional; how it was run: as §2
Oryctolagus cuniculus [37] = assay: Percentage change of IOP in rabbits after 60 min administration (1%) of compound; type: functional; how it was run: as §2
Oryctolagus cuniculus [38] = assay: Percentage change of IOP in rabbits after 4 hr administration (2.5%) of compound; type: functional; how it was run: as §2
Oryctolagus cuniculus [39] = assay: Effect on IOP of rabbits 4 hr after administration (1%); type: functional; how it was run: as §1
Oryctolagus cuniculus [40] = assay: Concentration of propranolone oxime in iris-ciliary body of rabbit after 30 min administration of compound; N/A= no oxime can be present after administration of propranolone hydrochloride; type: functional, organism-based; how it was run: as §3
Oryctolagus cuniculus [41] = assay: Percentage change of IOP in rabbits after 30 min administration (2.5%) of compound; type: functional; how it was run: as §2
Oryctolagus cuniculus [42] = assay: Percentage change of IOP in rabbits after 8 hr administration (2.5%) of compound; type: functional; how it was run: as §2
Oryctolagus cuniculus [43] = assay: Percentage change of IOP in rabbits after 60 min administration (2.5%) of compound; type: functional; how it was run: as §2
Oryctolagus cuniculus [44] = assay: Concentration of propranolone oxime in iris-ciliary body of rabbit after 120 min administration of compound; N/A= no oxime can be present after administration of propranolone hydrochloride; type: functional, organism-based; how it was run: as §3
Oryctolagus cuniculus [45] = assay: Concentration of propranolone oxime in cornea of rabbit after 120 min administration of compound; N/A= no oxime can be present after administration of propranolone hydrochloride; type: functional, organism-based; how it was run: as §3
Oryctolagus cuniculus [46] = assay: Concentration of propranolone oxime in cornea of rabbit after 60 min administration of compound; N/A= no oxime can be present after administration of propranolone hydrochloride; type: functional, organism-based; how it was run: as §3
Oryctolagus cuniculus [47] = assay: Percentage change of IOP in rabbits after 5 hr administration (1%) of compound; type: functional; how it was run: as §2
Oryctolagus cuniculus [48] = assay: Effect on IOP of rabbits 1 hr after administration (1%); type: functional; how it was run: as §1
Oryctolagus cuniculus [49] = assay: Percentage change of IOP in rabbits after 1 hr administration (1%) of compound; type: functional; how it was run: as §1
Oryctolagus cuniculus [50] = assay: Effect on IOP of rabbits 6 hr after administration (1%); type: functional; how it was run: as §1
Oryctolagus cuniculus [51] = assay: Effect on IOP of rabbits 5 hr after administration (1%); type: functional

Compound: CC(C)NCC(O)COc1cccc2ccccc12 (stereo not drawn) [PROPRANOLOL]
- IOP (Oryctolagus cuniculus [1]): 30.8 mmHg
- IOP (Oryctolagus cuniculus [2]): 27.6 mmHg
- Change (Oryctolagus cuniculus [3]): -8.44%
- IOP (Oryctolagus cuniculus [4]): 25.4 mmHg
- Change (Oryctolagus cuniculus [5]): -1.95%
- Concentration (Oryctolagus cuniculus [6]): inactive
- Change (Oryctolagus cuniculus [7]): -5.84%
- Change (Oryctolagus cuniculus [8]): 0%
- Concentration (Oryctolagus cuniculus [9]): 8.1 µg/g
- Change (Oryctolagus cuniculus [10]): 1.18%
- Concentration (Oryctolagus cuniculus [11]): inactive
- IOP (Oryctolagus cuniculus [12]): 25.2 mmHg
- Concentration (Oryctolagus cuniculus [13]): 1.3 µg/g
- IOP (Oryctolagus cuniculus [14]): 27.6 mmHg
- Change (Oryctolagus cuniculus [15]): >-9.1%
- IOP (Oryctolagus cuniculus [16]): 29 mmHg
- IOP (Oryctolagus cuniculus [17]): 27.9 mmHg
- Concentration (Oryctolagus cuniculus [18]): inactive
- IOP (Oryctolagus cuniculus [19]): 25.6 mmHg
- Concentration (Oryctolagus cuniculus [20]): 14.5 µg/g
- Concentration (Oryctolagus cuniculus [21]): inactive
- IOP (Oryctolagus cuniculus [22]): 25.4 mmHg
- Change (Oryctolagus cuniculus [23]): 0%
- IOP (Oryctolagus cuniculus [24]): 29 mmHg
- IOP (Oryctolagus cuniculus [25]): 30.2 mmHg
- IOP (Oryctolagus cuniculus [26]): 29.1 mmHg
- Concentration (Oryctolagus cuniculus [27]): inactive
- Concentration (Oryctolagus cuniculus [28]): 47.1 µg/g
- Change (Oryctolagus cuniculus [29]): 0%
- IOP (Oryctolagus cuniculus [30]): 27.4 mmHg
- IOP (Oryctolagus cuniculus [31]): 25.7 mmHg
- Concentration (Oryctolagus cuniculus [32]): 0.3 µg/g
- IOP (Oryctolagus cuniculus [33]): 25.7 mmHg
- Change (Oryctolagus cuniculus [34]): 1.18%
- Change (Oryctolagus cuniculus [35]): -5.52%
- Change (Oryctolagus cuniculus [36]): -11.04%
- Change (Oryctolagus cuniculus [37]): >-10.39%
- Change (Oryctolagus cuniculus [38]): 0.79%
- IOP (Oryctolagus cuniculus [39]): 28.2 mmHg
- Concentration (Oryctolagus cuniculus [40]): inactive
- Change (Oryctolagus cuniculus [41]): >8.66%
- Change (Oryctolagus cuniculus [42]): -0.79%
- Change (Oryctolagus cuniculus [43]): >9.84%
- Concentration (Oryctolagus cuniculus [44]): inactive
- Concentration (Oryctolagus cuniculus [45]): inactive
- Concentration (Oryctolagus cuniculus [46]): inactive

Compound: CC(C)(C)NC[C@H](O)COc1nsnc1N1CCOCC1 (stereo in doubt; 1b) [TIMOLOL]
- IOP (Oryctolagus cuniculus [1]): 29.19 mmHg
- Change (Oryctolagus cuniculus [3]): 14.8%
- Change (Oryctolagus cuniculus [5]): >9.8%
- Change (Oryctolagus cuniculus [7]): 12.4%
- Change (Oryctolagus cuniculus [47]): 16.9%
- Change (Oryctolagus cuniculus [15]): >-10.93%
- IOP (Oryctolagus cuniculus [16]): 26 mmHg
- IOP (Oryctolagus cuniculus [26]): 27.21 mmHg
- IOP (Oryctolagus cuniculus [48]): 27.25 mmHg
- Change (Oryctolagus cuniculus [29]): 0%
- IOP (Oryctolagus cuniculus [30]): 25 mmHg
- Change (Oryctolagus cuniculus [49]): 6.65%
- Change (Oryctolagus cuniculus [35]): 6.78%
- Change (Oryctolagus cuniculus [36]): 14.3%
- IOP (Oryctolagus cuniculus [39]): 24.88 mmHg
- IOP (Oryctolagus cuniculus [50]): 25.58 mmHg
- IOP (Oryctolagus cuniculus [51]): 24.25 mmHg
